LANA-H2A inh: blocks KSHV LANA binding to histone H2A/H2B. 320,000 tested, 0.6% active. cell-free LANA-H2A/H2B peptide, fluorescence polarization. AID 2629. inhibition, % (test concentration not listed). Q9QR71; in the data active = inhibition mostly above about 10%, no sharp cut-off; inactive = mostly below about 6.7%
RanGTP-Imp inh: inhibitors of RanGTP-importin-beta interaction, primary screen, biochemical, FRET, CFP-Ran, YFP-importin-beta, homogeneous. inhibition, % (no concentration beside the values). 300,000 tested, 1.1% active. cell-free CFP-Ran/YFP-importin-beta FRET ratio. AID 2216;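 active = more than half of the replicate wells show a fall in the fluorescence ratio signal beyond about 16%, limit read from the data, passing the limit was not always enough; inconclusive = exactly half of the replicate wells pass the set limit; inactive = fewer than half of replicates pass the limit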
HDAC3 inhib: blocks human histone deacetylase 3. inhibition, % at 8.3 µM. AID 2718. 320,000 tested, 0.15% active. recombinant HDAC3, fluorogenic peptide/trypsin coupled, fluorescence. O15379; in the data active = inhibition above about 26%, passing the limit was not always enough; inconclusive = no clear call, values can overlap the other calls
Runt-SMMHC FRET: inhibitors of human RUNX1 Runt domain binding to CBFb-SMMHC; AID 1434; inhibition, % at 20 µM; 220,000 tested, 0.74% active; Cerulean-Runt/Venus-CBFb-SMMHC FRET ratio 530/480, 1 h; Q01196+Q13951;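 active = mean inhibition across duplicate retests at 20 µM reaching about 50%, limit read from the data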;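 also: inhibitors lower the FRET ratio by blocking Runt binding to CBFb-SMMHC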
Target sequence (Q01196 whole entry, looked up, the tested form may be a part): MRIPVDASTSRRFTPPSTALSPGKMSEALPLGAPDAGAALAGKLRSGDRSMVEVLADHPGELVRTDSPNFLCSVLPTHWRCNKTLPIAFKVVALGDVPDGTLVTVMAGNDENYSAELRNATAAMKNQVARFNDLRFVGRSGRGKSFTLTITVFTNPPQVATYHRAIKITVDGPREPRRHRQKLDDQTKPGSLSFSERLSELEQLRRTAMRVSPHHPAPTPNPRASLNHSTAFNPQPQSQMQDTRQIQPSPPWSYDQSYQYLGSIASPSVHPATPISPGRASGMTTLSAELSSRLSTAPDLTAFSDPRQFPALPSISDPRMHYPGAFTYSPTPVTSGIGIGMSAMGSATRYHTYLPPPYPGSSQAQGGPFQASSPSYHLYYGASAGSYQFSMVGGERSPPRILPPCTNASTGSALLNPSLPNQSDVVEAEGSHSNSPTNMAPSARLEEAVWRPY
Target sequence (Q13951 whole entry, looked up, the tested form may be a part): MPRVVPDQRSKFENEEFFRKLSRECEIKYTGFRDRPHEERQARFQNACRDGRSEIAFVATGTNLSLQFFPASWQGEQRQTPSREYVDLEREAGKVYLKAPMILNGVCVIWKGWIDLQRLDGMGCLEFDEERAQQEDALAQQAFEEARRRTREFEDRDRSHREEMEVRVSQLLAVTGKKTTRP
Runt-CBFb FRET: blocks binding of human RUNX1 Runt domain to CBFb | Cerulean-Runt/Venus-CBFb FRET ratio 530/480, 1 h | inhibition, % at 20 µM | 220,000 tested, 0.46% active;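 active = inhibition over about 50% at 20 µM in the single-dose screen, limit read from the data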
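Assay system: Cerulean-Runt domain fusion protein, energy donor; Signal: fluorescence energy transfer, 422 nm excitation, 530/480 nm emission; Timing: 1 h compound exposure, room temperature; Control set: unlabeled CBFb; Medium: Tris buffer pH 7.5 with salts and BSA; Compound: single test concentration of 20 µM, 1% DMSO final; Probe or stimulus: Venus-CBFb 100 nM.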
CaV13 FRET inh: Primary screen for inhibitors of IQ motif and Ca2+-dependent inactivation inhibitor domain binding in CACNA1D, Förster resonance energy transfer in living cells, …; HEK cells, CFP/YFP FRET ICDI-IQ, plate reader, 10 min; percent FRET-ratio fall versus neutral wells; inhibition, % at 12.3 µM; 340,000 tested, 0.098% active;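 active = mean replicate inhibition of at least 30% and at least 1% of replicates passing that level; inconclusive = only one of the two criteria is met; inactive = neither criterion is met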
Of the large screens only hits and unclear results are named; the others gave an inactive call; ! = not active in a repeat. Only some compounds are listed: those with a hit (about 1.9% of all), similar ones and a draw of the others.

O=C(c1ccncc1)N1CCN(c2ccc(F)cc2)CC1	none
COc1ccc2c(c1)CCc1c(C(=O)Nc3ccn(Cc4ccc(C)cc4)n3)noc1-2	none
Cc1cc(C)nc(NC(=O)CCN2C(=O)c3ccccc3S2(=O)=O)n1	none (no result: Runt-SMMHC FRET, Runt-CBFb FRET)
Cc1cc(=O)oc2c(CN3CCN(CCO)CC3)c(O)ccc12	none (no result: Runt-SMMHC FRET, Runt-CBFb FRET)
CC(=NO)C1CCC2C3CCC4CC(=NO)CCC4(C)C3C(C)(O)CC12C (stereo not given)	none (no result: LANA-H2A inh, RanGTP-Imp inh, HDAC3 inhib, Runt-SMMHC FRET, Runt-CBFb FRET)
Cc1ccc(N(CC(=O)N/N=C/c2cccnc2)S(=O)(=O)c2ccccc2)cc1	RanGTP-Imp inh inconclusive
CCOC(=O)c1ccc(N2CCN(c3ccccc3F)CC2)c(NC(=O)Nc2ccccc2)c1	none
CCOC(=O)C1C(=O)C=C(c2ccc(C)cc2)CC1c1ccco1 (stereo not given)	RanGTP-Imp inh inconclusive
CC(C)OCCCn1c(=NC(=O)c2ccncc2)c(C#N)cc2c(=O)n3ccccc3nc21	RanGTP-Imp inh 57
CCn1c(C)c(C)c2cc(C(=O)N3CCc4ccccc4C3)ccc21	none (no result: Runt-SMMHC FRET, Runt-CBFb FRET)
C=CC[C@H](CC(=O)N(CCO)Cc1ccccc1)C(=O)N[C@H](COC(=O)[C@H](CC=C)CC(=O)OC(C)(C)C)Cc1c[nH]c2ccccc12	none (no result: LANA-H2A inh, RanGTP-Imp inh, HDAC3 inhib, Runt-SMMHC FRET, Runt-CBFb FRET)
Cc1cc(N2CC(C(=O)NCc3cccnc3)CC2=O)ccc1C(C)C (stereo not given)	none
COC(=O)Cn1c(C)nc(=O)c(-c2ccccc2)c1C	LANA-H2A inh 15 (no result: CaV13 FRET inh)
CCOC(=O)/C(C#N)=C1/C=CN(c2ccccc2)C=N1	none
CCCCn1c(NC(=O)c2ccccc2Cl)c(C#N)c2nc3ccccc3nc21	Runt-SMMHC FRET 60, Runt-CBFb FRET 84 (no result: CaV13 FRET inh)
CNC(=O)c1c(NC(=O)c2ccco2)sc2c1CCC2	LANA-H2A inh 83.2 (no result: Runt-SMMHC FRET, Runt-CBFb FRET)
Cc1ccc(C(=O)Oc2ccc(-c3nnco3)cc2)o1	HDAC3 inhib 100 (no result: Runt-SMMHC FRET, Runt-CBFb FRET)
CN(C)c1cc(N/N=C/c2ccc(Cl)cc2)nc(N(C)C)n1	none (no result: LANA-H2A inh, HDAC3 inhib)
Cc1nc2sccn2c(=O)c1CCN1CCC(=C(c2ccc(F)cc2)c2ccc(F)cc2)CC1	LANA-H2A inh 8.3
Cc1ccc(/C=C2/SC(=O)NC2=S)o1	Runt-SMMHC FRET 59 (no result: LANA-H2A inh, RanGTP-Imp inh, HDAC3 inhib, CaV13 FRET inh)
CN1/C(=C/C=C(/C#N)C(N)=O)C(C)(C)c2ccccc21	RanGTP-Imp inh 115.2, Runt-CBFb FRET 60.7 (no result: CaV13 FRET inh)
CC1(C)CC(=O)C=C(Nc2ccc(F)cc2F)C1	RanGTP-Imp inh 35.2
Nc1ccc(-c2c3ccc(=O)cc-3oc3cc(O)ccc23)c(C(=O)O)c1	LANA-H2A inh 65, HDAC3 inhib inconclusive (no result: RanGTP-Imp inh, Runt-SMMHC FRET, Runt-CBFb FRET, CaV13 FRET inh)
COc1ccc(N(CC(=O)N/N=C/c2cc(Br)c(C)o2)S(=O)(=O)c2ccc(NC(C)=O)cc2)cc1	LANA-H2A inh 25 (no result: Runt-SMMHC FRET, Runt-CBFb FRET)
Nn1c(Cc2cccc3ccccc23)nnc1SCCOc1ccc(Br)cc1	none
COCCNC(=S)N/N=C/c1c2ccccc2cc2ccccc12	none (no result: Runt-SMMHC FRET, Runt-CBFb FRET)
Cc1ccc(/C(N)=N/OC(=O)N2CCOCC2)cc1	Runt-CBFb FRET 74
CNc1oc(/C=C/c2ccccc2)nc1C#N	Runt-SMMHC FRET 84.2
O=C(O)c1cccc(S(=O)(=O)Nc2ccc3[nH]c(=O)[nH]c3c2)c1	RanGTP-Imp inh 16
COc1ccc(CCN2CCC(Nc3nc4ccccc4n3Cc3ccc(F)cc3)CC2)cc1	LANA-H2A inh 14
COc1ccc(CCC(=O)NNC(=S)NCc2ccc(F)cc2)cc1	RanGTP-Imp inh 23.3
COc1ccc(C(=O)NCC(=O)OCC(=O)NCc2ccco2)cc1	none (no result: RanGTP-Imp inh, Runt-SMMHC FRET, Runt-CBFb FRET)
N#CC(C(=O)NCCc1ccccc1)c1nc2ccccc2nc1N1CCOCC1 (stereo not given)	RanGTP-Imp inh inconclusive (no result: CaV13 FRET inh)
CC12CC(c3ccccc3O1)C(/C(N)=N/NC(=O)c1ccc(F)cc1)C(=O)N2 (stereo not given)	none
CCOc1cc(C2C3=C(CCCC3=O)Nc3nc(C(=O)OC)nn32)ccc1OC (stereo not given)	LANA-H2A inh 20
Cc1cc(C)cc(-n2c(C)cc(/C=C3\C(=N)N4N=C(CC(C)C)SC4=NC3=O)c2C)c1	none
Nc1c(C(=O)NCc2ccccc2)c2nc3ccccc3nc2n1CCCN1CCOCC1	RanGTP-Imp inh 100.9, Runt-SMMHC FRET 76.0, Runt-CBFb FRET 78.6, CaV13 FRET inh 76.2
Oc1ccc(C[C@@H]2CNCCN2CCc2cc(C(F)(F)F)cc(C(F)(F)F)c2)cc1	none (no result: Runt-SMMHC FRET, Runt-CBFb FRET)
COc1ccc(S(=O)(=O)n2c(C)nc3ccccc32)cc1C	none (no result: Runt-SMMHC FRET, Runt-CBFb FRET)
CCn1nc(NS(=O)(=O)c2ccccc2[N+](=O)[O-])c2cc3cccc(C)c3nc21	none (no result: Runt-SMMHC FRET, Runt-CBFb FRET)
Cc1cccc(C(=O)NCCNc2nc3cc(C)c(C)cc3cc2C)c1	none
